Data published in publication PMC12650307 (RSC Advances, 2025).

What was measured:
CDK2 = CDK2 (Homo sapiens, UniProt P24941); experiment: In vitro CDK2 enzyme inhibition; format: biochemical
HepG2 cells = experiment: MTT cytotoxicity assay, HepG2; format: cell-based; conditions: Homo sapiens, HepG2, 48 h, read-out: IC50 HepG2
MCF-7 cells [1] = experiment: MTT cytotoxicity assay, MCF-7; format: cell-based; conditions: Homo sapiens, MCF7, 48 h, read-out: IC50 MCF-7
MCF-7 cells [2] = experiment: Cell cycle analysis; format: cell-based, human
Method in brief: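 MCF-7 cells were exposed for 48 h, harvested by trypsinization and washed twice in PBS. Fixed in ice-cold 60% (w/w) ethanol at 4 °C for 12 h, then rewashed in PBS. Stained 30 min in buffer with RNase and propidium iodide. Flow cytometry gave the % of cells in G1, S and G2, with untreated MCF-7 as control.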

Bax = Bax level by ELISA in treated MCF-7 cells; format: cell-based, human
Bcl-2 = Bcl-2 level by ELISA in treated MCF-7 cells; format: cell-based, human
MCF-7 cells [3] = experiment: Annexin V-FITC/PI apoptosis assay; format: cell-based, human; conditions: MCF-7, 48 h at IC50
Method in brief: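 Treated MCF-7 cells for 48 h, then trypsinized and washed in PBS. Stained with annexin V-FITC plus propidium iodide at room temperature in the dark, per kit instructions, then read on a FACScan flow cytometer. Quadrants: upper left necrotic, upper right late apoptotic, lower right early apoptotic, lower left living. Untreated MCF-7 served as control.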

Question: Cc1cccc(N=Nc2c(N)nn(-c3ccccn3)c2N)c1 [Compound 2, 1-(2-Pyridinyl)-4-(3-tolyldiazenyl)-1H-pyrazole-3,5-diamine] was tested. Which IC50 (CDK2) did it give?
Answer: The IC50 was 1050 ± 200 nM.

Question: How did the IC50 (CDK2) turn out when CC(=O)c1ccc(N=Nc2c(N)nn(-c3ccccn3)c2N)cc1 [Compound 3, 1-(4-((3,5-Diamino-1-(2-pyridinyl)-1H-pyrazol-4-yl)diazenyl)phenyl)ethan-1-one] was run?
Answer: The IC50 was 1200 ± 150 nM.

Question: With Nc1nn(-c2ccccn2)c(N)c1N=Nc1ccc(S(=O)(=O)O)cc1 [Compound 4, 4-((3,5-Diamino-1-(2-pyridinyl)-1H-pyrazol-4-yl)diazenyl)benzenesulfonic acid] as the compound, how does the IC50 (HepG2 cells) read?
Answer: The IC50 was 53.8 ± 3.2 µM.

Question: What about the IC50 (MCF-7 cells [1]) of the same compound?
Answer: Its IC50 is 48.7 ± 2.8 µM.

Question: What about the IC50 (CDK2) of the same compound?
Answer: The IC50 was 750 ± 50 nM.

Question: How did the “fold increase in S phase in comparison to control” value (MCF-7 cells [2]; MCF-7) turn out when Nc1nn(-c2ccccn2)c(N)c1N=Nc1ccc(C(=O)O)c(O)c1 [Compound 5, 4-((3,5-Diamino-1-(2-pyridinyl)-1H-pyrazol-4-yl)diazenyl)-2-hydroxybenzoic acid] was run?
Answer: The value was 1.2 fold.

Question: What about the “% S” value (MCF-7 cells [2]; MCF-7, 48 h at its IC50, control 35.52) of the same compound?
Answer: Its value is 41.02%.

Question: What about the “% G1” value (MCF-7 cells [2]; MCF-7, 48 h at its IC50, control 38.02) of the same compound?
Answer: Its value is 11.98%.

Question: And the “Bax/Bcl-2 ratio in comparison with control” value (Bax)?
Answer: The value was “approximately 20 fold”.

Question: And the Bax (Bax; control 57.22 ± 0.9)?
Answer: The Bax was 369.15 ± 0.7 pg/mL.

Question: And the “Bax FLD” value (Bax; relative to control = 1)?
Answer: Its value is 6.45 fold.

Question: What about the “decrease of anti-apoptotic Bcl-2 level in comparison with control” value (Bcl-2) of the same compound?
Answer: Its value is 3 fold.

Question: What about the Bcl-2 (Bcl-2; control 5.31 ± 0.5) of the same compound?
Answer: Its Bcl-2 is 1.72 ± 0.08 ng/mL.

Question: And the “Bcl-2 FLD” value (Bcl-2; relative to control = 1)?
Answer: Its value is 0.3.

Question: And the IC50 (HepG2 cells)?
Answer: Its IC50 is 13.1 ± 1.1 µM.

Question: And the Late apoptosis (MCF-7 cells [3]; control 0.04)?
Answer: Its Late apoptosis is 8.10%.

Question: What about the Necrosis (MCF-7 cells [3]; control 0.18) of the same compound?
Answer: Its Necrosis is 0.02%.

Question: What about the Early apoptosis (MCF-7 cells [3]; control 0.43) of the same compound?
Answer: The Early apoptosis was 71.1%.

Question: And the “Total (apoptosis/necrosis)” value (MCF-7 cells [3]; control 0.65)?
Answer: Its value is 79.22.

Question: And the IC50 (MCF-7 cells [1])?
Answer: Its IC50 is 8.03 ± 0.6 µM.

Question: What about the “CDK2 inhibitory activity relative to roscovitine” value (CDK2) of the same compound?
Answer: Its value is 2 fold.

Question: And the IC50 (CDK2)?
Answer: Its IC50 is 560 ± 30 nM.

Question: Which results are given for NC(N)=NS(=O)(=O)c1ccc(N=Nc2c(N)nn(-c3ccccn3)c2N)cc1 [Compound 6, 4-((3,5-Diamino-1-(2-pyridinyl)-1H-pyrazol-4-yl)diazenyl)-N-(diaminomethylene)benzenesulfonamide]?
Answer: IC50 (HepG2 cells): 22.8 ± 1.5 µM; IC50 (MCF-7 cells [1]): 26.1 ± 1.7 µM; CDK2 inhibitory activity relative to roscovitine (CDK2): 2 fold; IC50 (CDK2): 460 ± 20 nM

Question: For Nc1nn(-c2ccccn2)c(N)c1N=Nc1ccc(N=Nc2ccccc2)cc1 [Compound 7, 4-((4-(Phenyldiazenyl)phenyl)diazenyl)-1-(2-pyridinyl)-1H-pyrazole-3,5-diamine], which IC50 (HepG2 cells) is on record?
Answer: Its IC50 is 67.1 ± 3.5 µM.

Question: And the IC50 (MCF-7 cells [1])?
Answer: Its IC50 is 35.1 ± 2.2 µM.

Question: What about the IC50 (CDK2) of the same compound?
Answer: The IC50 was 770 ± 50 nM.

Question: For Nc1nn(-c2ccccn2)c(N)c1N=Nc1cc(Cl)c(Cl)cc1Cl [Compound 8, 1-(2-Pyridinyl)-4-((2,4,5-trichlorophenyl)diazenyl)-1H-pyrazole-3,5-diamine], which IC50 (CDK2) is on record?
Answer: The IC50 was 1460 ± 500 nM.

Question: How did the IC50 (CDK2) turn out when Nc1nn(-c2ccccn2)c(N)c1N=Nc1cccc([N+](=O)[O-])c1 [Compound 9, 4-((3-Nitrophenyl)diazenyl)-1-(2-pyridinyl)-1H-pyrazole-3,5-diamine] was run?
Answer: The IC50 was 1500 ± 700 nM.

Question: For COc1ccc(N=Nc2c(N)nn(-c3ccccn3)c2N)cc1 [Compound 10, 4-((4-Methoxyphenyl)diazenyl)-1-(2-pyridinyl)-1H-pyrazole-3,5-diamine], which IC50 (HepG2 cells) is on record?
Answer: Its IC50 is 41.6 ± 2.4 µM.

Question: And the IC50 (MCF-7 cells [1])?
Answer: Its IC50 is 15.4 ± 1.2 µM.

Question: What about the IC50 (CDK2) of the same compound?
Answer: Its IC50 is 850 ± 50 nM.

Question: For Nc1nn(-c2ccccn2)c(N)c1N=Nc1ccccc1Cl [Compound 11, 4-((2-Chlorophenyl)diazenyl)-1-(2-pyridinyl)-1H-pyrazole-3,5-diamine], which IC50 (HepG2 cells) is on record?
Answer: Its IC50 is 74.2 ± 3.8 µM.

Question: And the IC50 (MCF-7 cells [1])?
Answer: The IC50 was 61.8 ± 3.4 µM.

Question: And the “CDK2 inhibitory activity relative to roscovitine” value (CDK2)?
Answer: The value was 2 fold.

Question: And the IC50 (CDK2)?
Answer: The IC50 was 450 ± 20 nM.

Question: Nc1nn(-c2ccccn2)c(N)c1N=Nc1nccs1 [Compound 12, 1-(Pyridin-2-yl)-4-(thiazol-2-yldiazenyl)-1H-pyrazole-3,5-diamine] was tested. Which IC50 (CDK2) did it give?
Answer: Its IC50 is 1240 ± 850 nM.

Question: Which IC50 (HepG2 cells) does the source give for COc1cccc2c1C(=O)c1c(O)c3c(c(O)c1C2=O)C[C@@](O)(C(=O)CO)C[C@@H]3O[C@H]1C[C@H](N)[C@H](O)[C@H](C)O1 [DOX, doxorubicin, reference compound] here?
Answer: Its IC50 is 4.5 ± 0.2 µM.
